Compound activity from PubChem BioAssay.
Sampled rows, rich in hits. Any-hit rate of the full collection: about 1.5%.
APJ antag: APJ receptor antagonism; P35414; CHO-K1 APJ beta-arrestin complementation, luminescence; inhibition, % at 20 µM; hit rate 0.32% among 330,000; AID 2521;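 active means inhibition above about 40% at 20 µM, limit read from the data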;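 further: cells challenged with 10 nM apelin-13 agonist together with compound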
EBI2 block: EBI2 (human) antagonism; P32249; EBI2 beta-arrestin recruitment, luminescence, 7a,25-OHC stimulated; inhibition, % at 5 µM; hit rate 0.81% among 360,000; in the data active means inhibition above about 38%;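 further: enzyme fragment complementation signal reports receptor beta-arrestin coupling in cells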
Target sequence (P32249 whole entry, looked up, the tested form may be a part): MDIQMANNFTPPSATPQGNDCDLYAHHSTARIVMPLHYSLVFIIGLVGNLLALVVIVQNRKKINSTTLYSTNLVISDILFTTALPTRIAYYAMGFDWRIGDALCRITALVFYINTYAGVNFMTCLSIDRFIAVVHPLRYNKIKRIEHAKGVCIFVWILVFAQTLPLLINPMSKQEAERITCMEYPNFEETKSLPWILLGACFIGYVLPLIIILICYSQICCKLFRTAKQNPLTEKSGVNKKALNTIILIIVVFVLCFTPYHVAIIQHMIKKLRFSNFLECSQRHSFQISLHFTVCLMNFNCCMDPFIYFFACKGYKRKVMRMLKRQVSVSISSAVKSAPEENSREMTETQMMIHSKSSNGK
CXCR6 block: CXCR6 (human) receptor inhibition. O00574. CHO-K1 PathHunter CXCR6 beta-arrestin, luminescence. inhibition, % at 20 µM. hit rate 0.36% among 360,000. AID 602244; in the data active means inhibition above about 34%, passing the limit was not always enough;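 further: antagonist mode with CXCL16 agonist at 10 nM final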
APJ ag: activates the human apelin receptor APJ. AID 2520. hit rate 0.11% among 330,000. P35414. CHO-K1 APJ PathHunter beta-arrestin, luminescence; 0% DMSO wells, 100% apelin. activation, % at 20 µM;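 active means activation more than six SD over the plate average, tested at 20 µM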
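Test system: CHO-K1 APJ beta-arrestin complementation cell line. Amount: cell density 1000 per well. Controls: DMSO negative, 10 nM Apelin-13 positive. Signal: luminescent beta-gal fragment complementation, chemiluminescent substrate. Read-out basis: agonist-driven arrestin binding to APJ. Timing: compound stimulation 90 min at 25 °C, detection 60 min.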
CCR6 antag: antagonists of human CCR6 receptor; CHO-K1 CCR6 PathHunter beta-arrestin, luminescence, CCL20-stimulated; AID 493098; inhibition, % at 20 µM; hit rate 0.49% among 340,000; P51684;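 active means compounds whose inhibition of the agonist-driven luminescence signal at 20 µM reaches about 50%, limit read from the data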;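 further: cells stimulated with CCL20 at 14 nM final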
APJ antag confirm: APJ receptor antagonism confirmation; shares compounds with APJ antag; APJ beta-arrestin recruitment, luminescence, antagonist mode; inhibition, % at 20 µM; hit rate 66% among 950; AID 2766; in the data active means inhibition above about 50%
Numbers stand for hits; i = inactive; nt = no result given.

SMILES	APJ antag	EBI2 block	CXCR6 block	APJ ag	CCR6 antag	APJ antag confirm
CN(Cc1ccccc1)C(=S)NC(=O)c1cccs1	41	i	i	i	i	i
COc1cccc(NC(=S)N/N=C2\CC3CCC2(C)C3(C)C)c1 (configuration not stated)	41	i	i	i	55	79
CC(=O)c1ccc(Nc2ccc([N+](=O)[O-])c3nonc23)cc1	i	i	i	i	i	nt
O=C(Nc1ccccc1N1CCOCC1)c1ccccc1[N+](=O)[O-]	i	i	i	i	i	nt
COc1ccc2c(c1)/C(=C/c1cc(OC)c(OC)c(OC)c1)C(=O)N2	nt	i	i	nt	i	nt
COc1ccc(NC(=O)/C(Cl)=C(/Cl)S(=O)Cc2ccc(Cl)cc2)cn1 (configuration not stated)	83	71	100	i	100	105
CCOc1cc(/C=C2\SC(=O)N(CC(=O)Nc3ccccc3F)C2=O)cc([N+](=O)[O-])c1O	54	i	i	i	i	79
O=C(O)CN=C(Nc1cc(Cl)cc(Cl)c1)NC(c1ccccc1)c1ccccc1	nt	i	i	nt	nt	nt
Cc1ccc(NC(=S)NCC2CCCO2)cc1 (configuration not stated)	45.3	i	i	i	i	i
Cc1cc(NC(=O)c2ccc([N+](=O)[O-])cc2Cl)ccc1NC(=O)c1ccco1	i	i	i	nt	i	nt
CN1CCN(C2CN(Cc3cn(Cc4ccccc4)nn3)S(=O)(=O)C2)CC1 (configuration not stated)	nt	i	i	nt	nt	nt
O=C(CN1C(=O)c2ccccc2C1=O)NCC(=O)OCC(=O)c1cccc([N+](=O)[O-])c1	70	i	i	i	i	103
O=C(CNc1cccc(Cl)c1)c1ccc(Br)cc1	68.7	i	i	i	62.4	89.8
NC(=O)c1ccccc1NCC(=O)c1ccc(F)cc1	82.1	i	i	i	99.2	139.6
Cc1ccc(S(=O)(=O)N2C[C@]3(O)C[C@@H]4C(=O)N(c5ccccc5)C(=O)[C@@H]4C[C@]3(OC(=O)NCC3CCCCC3)C2)cc1	nt	i	i	nt	nt	nt
O=c1cc2oc3cc(O)c(O)cc3c(-c3ccccc3O)c-2cc1O	nt	i	i	nt	i	nt
O=C1N/C(=N\S(=O)(=O)Cc2ccccc2)S/C1=C/c1cc([N+](=O)[O-])ccc1O	41	i	i	i	i	55
O=C(CSc1nnc(-c2ccccc2)c(-c2ccccc2)n1)Nc1ncc(Cl)cc1Cl	i	i	i	i	i	nt
O=C(NC(c1ccc(-c2ccccc2)cc1)c1cnccn1)C1CCN(CCN2C(=O)c3ccccc3C2=O)CC1 (configuration not stated)	nt	i	i	nt	nt	nt
CCc1ccc(NC(=O)CS(=O)CC(=O)Nc2ccc(N3CCOCC3)cc2)cc1 (configuration not stated)	i	i	i	i	i	nt
CC1CCC(NC(=O)C(NS(=O)(=O)c2ccc(Br)cc2)C(C)C)CC1 (configuration not stated)	nt	i	i	nt	nt	nt
NS(=O)(=O)c1ccc(NC(=O)COC(=O)CCc2nc3ccccc3c(=O)[nH]2)cc1	44.9	i	i	i	i	i
Cc1ccc(C(O)c2ncc(-c3ccc(F)cc3)[nH]2)cc1F (configuration not stated)	nt	i	i	nt	nt	nt
COC(=O)C(CC(C)C)NC(=O)C(Cc1ccccc1)NC(=O)C1CCCN1C(=O)OC(C)(C)C (configuration not stated)	48	i	i	i	52	i
Cc1ccc(CNc2nc(N)c([N+](=O)[O-])c(Nc3cccc(F)c3)n2)cc1	41	i	i	i	i	i
SMILES	APJ antag	EBI2 block	CXCR6 block	APJ ag	CCR6 antag	APJ antag confirm
CC(=O)Nc1cc(-c2ccsc2)cn2c(-c3ccc(F)cc3)cnc12	nt	i	i	nt	nt	nt
Cc1cccc(C)c1NC(=O)C1(C)CSCC(=O)N1CCc1ccccc1 (configuration not stated)	nt	i	nt	nt	nt	nt
CC(C)C(=O)Nc1cccc(C(=O)OCC(=O)c2ccc(Cl)cc2Cl)c1	49	i	i	i	i	50
CC(C)c1nc(C#N)c(NN)o1	42	i	i	i	i	66
O=C(c1ccco1)N(Cc1cccs1)C1CCS(=O)(=O)C1 (configuration not stated)	47	i	i	i	i	i
CCN(CC)S(=O)(=O)c1cccc(NC(=O)CN2C(=O)NC3(CCOc4ccccc43)C2=O)c1 (configuration not stated)	i	i	i	i	i	nt
O=C(Nc1cccc(-c2nnc(-c3ccco3)o2)c1)c1ccccc1	i	i	i	i	i	nt
CC(=O)C1=C(c2cccc([N+](=O)[O-])c2)N(C(C)=O)n2c(C)nnc2S1	107	58	i	i	70	154
